Measurements taken from ChEMBL document CHEMBL1155589, “Use of COMPARE analysis to discover new natural product drugs: isolation of camptothecin and 9-methoxycamptothecin from a new source” (J Nat Prod, 2000).
Values after ≈ are worked out from the molar mass of the structure shown.

Experiments:
Type in all cases: functional, organism-based
[1] = system: Saccharomyces cerevisiae; test: Growth inhibition of RAD52/topoisomerase 1 deficient Saccharomyces cerevisiae RS321N harbouring plasmid containing human topoisomerase 1 in galactose medium after 48 hrs
In short: (§1)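 Strains: RS321N (rad52 top1) carrying a single-copy plasmid with human TOP1 under the GAL1 promoter; RS321NYCp50 (vector control, tested in galactose); RS322N (rad52). Cells diluted to OD600 0.01 in synthetic minimal medium with glucose or galactose. Compounds added in DMSO (final <1%). Incubated 48 h at 30 °C in a humidified chamber. Read as background-subtracted OD595. Growth decrease relative to drug-free wells, from concentration-response, gave IC50.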

[2] = system: Saccharomyces cerevisiae; test: Growth inhibition of Saccharomyces cerevisiae expressing wild type erg6 in glucose medium after 48 hrs
[3] = system: Saccharomyces cerevisiae; test: Growth inhibition of RAD52 deficient Saccharomyces cerevisiae RS322 in glucose medium after 48 hrs; in short: as §1
[4] = system: Saccharomyces cerevisiae; test: Growth inhibition of RAD52/topoisomerase-1 deficient Saccharomyces cerevisiae RS321 in glucose medium after 48 hrs; in short: as §1
[5] = system: Saccharomyces cerevisiae; test: Growth inhibition of RAD52/topoisomerase 1 deficient Saccharomyces cerevisiae RS321N harbouring plasmid containing human topoisomerase 1 in glucose medium after 48 hrs; in short: as §1
[6] = system: Saccharomyces cerevisiae; test: Growth inhibition of RAD52 deficient Saccharomyces cerevisiae RS322 carrying pRAD52 in galactose medium after 48 hrs
[7] = system: Saccharomyces cerevisiae; test: Growth inhibition of RAD52 deficient Saccharomyces cerevisiae RS322 carrying pRAD52 in glucose medium after 48 hrs
[8] = system: Saccharomyces cerevisiae; test: Growth inhibition of Saccharomyces cerevisiae RS321N containing YCp50 vector plasmid after 48 hrs; in short: as §1

SMILES | IC50 [1] | IC50 [2] | IC50 [3] | IC50 [4] | IC50 [5] | IC50 [6] | IC50 [7] | IC50 [8]
CC[C@@]1(O)C(=O)OCc2c1cc1n(c2=O)Cc2cc3ccccc3nc2-1 [CAMPTOTHECIN] | 0.014 µg/mL (≈ 0.0402 µM) | > 100 µg/mL | 0.06 µg/mL (≈ 0.172 µM) | > 100 µg/mL | > 100 µg/mL | 0.18 µg/mL (≈ 0.517 µM) | > 100 µg/mL | 0.16 µg/mL (≈ 0.459 µM)
CC[C@@]1(O)C(=O)OCc2c1cc1n(c2=O)Cc2cc3c(CN(C)C)c(O)ccc3nc2-1 [TOPOTECAN] | 9.9 µg/mL (≈ 23.5 µM) | – | – | – | > 100 µg/mL | – | – | –
